Data set [1] is described as follows: Inhibition of amyloid beta (1-42) aggregation at 100 uM measured at 8 hrs and 24 hrs by thioflavin T fluorescence method. A digest of the protocol: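 Aβ1-42 (30 µM) in PBS/10% DMSO at 37 °C, alone or with compound at 100 µM. ThT fluorescence (ex 440, em 485 nm) read at 8 h and 24 h, reported in arbitrary units; mean ± SEM of three independent experiments.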

The nature of data set [2]: Inhibition of amyloid beta (1-40) beta-sheet transition assessed as decrease in beta-sheet level after 7 days by CD spectroscopic analysis relative to control. A digest of the protocol: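 Aβ1-40 (50 µM) in PBS with 10% ethanol, alone or with compound (10 or 50 µM), incubated at 37 °C without agitation. CD spectra 195–250 nm were recorded at room temperature in a 0.1 cm cell, with buffer/ethanol or inhibitor blank baseline subtracted. Absolute ellipticity at 215 nm was followed over time and expressed relative to the control plateau.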

The nature of data set [3]: Inhibition of amyloid beta (1-40) fibrillation assessed as extended fibrillar weft formation at 50 uM after 7 days by TEM analysis. A digest of the protocol:
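Aβ1-40 (50 µM) in PBS/10% ethanol, with compound at 10 or 50 µM, incubated at 37 °C for up to 10 days. Aliquots taken at 7 days were applied to carbon-coated grids and negatively stained with 2% w/v uranyl acetate. Imaged by TEM at 60 kV and 39 000-fold magnification, compared with self-aggregating control.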

In data set [4] the target is Acetylcholinesterase (Electrophorus electricus) (UniProt O42275). The experiment in a line: Inhibition of electric eel AChE using acetylthiocholine iodide as substrate at 10 uM after 20 mins by Ellman's method. For orientation: DTNB colorimetry detects thiols as they appear.
Sequence of Acetylcholinesterase (Electrophorus electricus) (O42275 24-633 limits assumed): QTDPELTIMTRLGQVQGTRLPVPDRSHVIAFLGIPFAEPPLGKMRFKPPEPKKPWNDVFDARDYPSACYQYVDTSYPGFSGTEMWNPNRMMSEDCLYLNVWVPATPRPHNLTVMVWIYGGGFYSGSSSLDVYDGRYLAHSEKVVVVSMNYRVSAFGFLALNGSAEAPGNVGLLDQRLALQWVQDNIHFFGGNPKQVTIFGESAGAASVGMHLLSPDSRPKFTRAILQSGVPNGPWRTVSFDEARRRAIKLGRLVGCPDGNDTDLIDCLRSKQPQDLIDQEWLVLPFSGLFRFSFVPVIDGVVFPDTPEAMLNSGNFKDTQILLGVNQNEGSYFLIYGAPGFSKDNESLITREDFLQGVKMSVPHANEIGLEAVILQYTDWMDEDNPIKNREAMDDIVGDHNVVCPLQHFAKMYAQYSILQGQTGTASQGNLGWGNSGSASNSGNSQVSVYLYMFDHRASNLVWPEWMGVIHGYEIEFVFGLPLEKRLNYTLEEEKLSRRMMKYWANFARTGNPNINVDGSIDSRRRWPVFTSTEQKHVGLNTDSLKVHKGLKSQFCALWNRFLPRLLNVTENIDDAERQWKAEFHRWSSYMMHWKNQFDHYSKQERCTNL
The nature of data set [5]: Aqueous solubility of the compound in PBS buffer. Format: physicochemical. A digest of the protocol:
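Preliminary solubility in the incubation medium (PBS with up to 10% ethanol cosolvent) measured by UV spectroscopy; used to set the maximum soluble test concentration.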

For data set [6], the target named is Cholinesterase (Equus caballus) (UniProt P81908). The experiment in a line: Inhibition of equine serum BChE using butyrylthiocholine iodide as substrate at 10 uM after 20 mins by Ellman's method.
Sequence of Cholinesterase (Equus caballus) (P81908 whole entry): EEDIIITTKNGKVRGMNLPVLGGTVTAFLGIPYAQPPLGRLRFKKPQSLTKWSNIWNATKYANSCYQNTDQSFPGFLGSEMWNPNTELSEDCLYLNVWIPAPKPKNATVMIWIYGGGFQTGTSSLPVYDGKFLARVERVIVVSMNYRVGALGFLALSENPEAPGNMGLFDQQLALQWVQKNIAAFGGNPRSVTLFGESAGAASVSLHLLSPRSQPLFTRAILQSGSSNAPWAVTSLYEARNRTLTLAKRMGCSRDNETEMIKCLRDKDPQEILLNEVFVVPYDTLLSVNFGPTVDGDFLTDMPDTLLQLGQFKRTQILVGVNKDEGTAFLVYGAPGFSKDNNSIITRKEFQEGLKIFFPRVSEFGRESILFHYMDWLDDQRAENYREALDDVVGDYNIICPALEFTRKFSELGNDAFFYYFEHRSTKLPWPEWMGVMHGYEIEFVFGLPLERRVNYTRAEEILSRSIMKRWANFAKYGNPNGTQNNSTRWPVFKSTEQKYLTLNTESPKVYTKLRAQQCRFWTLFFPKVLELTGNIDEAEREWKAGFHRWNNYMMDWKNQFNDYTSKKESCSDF
A short description of data set [7]: Inhibition of HFIP-induced amyloid beta (1-40) aggregation after 2 hrs by thioflavin T fluorescence method. A digest of the protocol: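 Pre-monomerized Aβ1-40 (HFIP-dissolved, lyophilized) at 30 µM in PBS (0.01 M, NaCl 0.1 M, pH 7.4) with 2% HFIP and 10% DMSO, coincubated with compound in triplicate at 25 °C for 2 h. Sample mixed with 25 µM ThT in 0.025 M phosphate pH 6.0; excitation 440 nm, emission 485 nm. Peptide-free blanks subtracted; % inhibition versus control. Primary screen at 100 µM. IC50 from 5–7 concentrations (200–0.01 µM) tested in duplicate, three independent experiments.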

Each structure is given as a SMILES string. pIC50: −log10 of the molar value. Values after ≈ are worked out from the molar mass of the structure shown. Active and inactive are the calls of the source. No cut-off for these calls is given here.

The inhibition is the relative decrease from the control value, in per cent. One may read the solubility as how much of the substance goes into solution per volume. The low end stands for a poorly soluble substance, the high end for a readily soluble substance. The term pIC50 denotes the IC50 on a negative log10 scale, so that one unit is a factor of ten. Higher therefore signals a small IC50. `O=c1ccc2nc(-c3ccccc3)nn3c4ccccc4c1c23`: the inhibition entry in data set [1] and in data set [3] was “Active” throughout. Moreover, in data set [2], the inhibition result is “inactive”. In addition, the inhibition worked out at 46% in data set [4] and 59% in data set [6]. The compound also gave a solubility in data set [5] of 50 µM (≈ 14.9 µg/mL). The compound further showed a pIC50 in data set [7] of 5.21.
